Reference: ChEMBL document CHEMBL1143425, “Paradoxical growth effect of caspofungin observed on biofilms and planktonic cells of five different Candida species” (2007)
Converted amounts (≈) assume the structure as drawn. The source made the active and inactive calls.

Assays:
Candida orthopsilosis = test: Antimicrobial activity against Candida orthopsilosis BR-A39 grown as biofilm assessed as concentration producing paradoxical growth after 48 hrs by XTT reduction assay; type: functional
Outline: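 Sabouraud-grown cells were shaken overnight (18 h, 120 rpm, 35°C) in RPMI 1640 with MOPS at pH 7.0, then washed and set at ~1 × 10^7 cells/ml. Attachment lasted 1.5 h at 37°C, and growth ran 24 h before challenge. Caspofungin was added in RPMI at 2–1,024 μg/ml (10 doublings) for 48 h at 35°C with shaking. XTT-menadione was read at 490 nm after 1 h at 35°C in the dark, with blank wells subtracted. MIC was taken as 50% reduction versus drug-free wells, and PG as >50% of control above MIC. Assays were run in duplicate.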

Candida parapsilosis [1] = test: Antimicrobial activity against Candida parapsilosis BR-A27 grown as biofilm after 48 hrs by XTT reduction assay; type: functional; settings: Lodderomyces parapsilosis
Outline: (§1)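 Clinical isolates were grown overnight (18 h, 35°C, 120 rpm) in RPMI 1640 with MOPS, pH 7.0, then washed and set to ~1 × 10^7 cells/ml. Cells attached for 1.5 h at 37°C, 75 rpm, then biofilms grew 24 h. Caspofungin was given as doubling dilutions of 2–1,024 μg/ml for 48 h at 35°C, 75 rpm. Read-out was XTT-menadione in PBS, 1 h at 35°C in the dark, A490, cell-free blank subtracted. MIC was a 50% drop in activity versus drug-free; PG was >50% of control above MIC. Run in duplicate.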

Candida parapsilosis [2] = test: Antimicrobial activity against Candida parapsilosis BR-A27 grown as planktonic cell after 48 hrs by XTT reduction assay; type: functional; settings: Lodderomyces parapsilosis
Outline: (§2)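 Planktonic broth microdilution followed CLSI M27-A2, with caspofungin dissolved in water. After 48 h, XTT-menadione was added to the wells and plates were kept 1 h at 35°C in the dark. Plates were then centrifuged and supernatant A490 was read. MIC was the lowest concentration giving a 50% decrease in metabolic activity versus drug-free control. Paradoxical growth was defined as ≥20% of control activity above the MIC.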

Candida metapsilosis [3] = test: Antimicrobial activity against Candida metapsilosis BR-A42 grown as planktonic cell assessed as paradoxical growth after 48 hrs by XTT reduction assay; type: functional, organism-based
Outline: (§3)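 Planktonic cells were tested by CLSI M27-A2 broth microdilution with caspofungin in water, incubated 48 h. XTT-menadione was added to each well, plates were held 1 h at 35°C in the dark and centrifuged, and supernatant absorbance was read at 490 nm. MIC was defined as 50% decrease in metabolic activity versus drug-free control. PG was defined as ≥20% of control activity at concentrations above MIC.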

Candida tropicalis [4] = test: Antimicrobial activity against Candida tropicalis BR-A24 grown as planktonic cell after 48 hrs by XTT reduction assay; type: functional; outline: as §2
Candida tropicalis [5] = test: Antimicrobial activity against Candida tropicalis BR-A24 grown as biofilm after 48 hrs by XTT reduction assay; type: functional
Outline: (§4)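 Isolates were grown on Sabouraud agar (30°C, 24 h), then overnight in RPMI 1640 with MOPS, pH 7.0, at 35°C with shaking. Cells were washed and set to ~1 × 10^7 cells/ml, attached 1.5 h at 37°C, and grown 24 h. Biofilms were then exposed to caspofungin in 10 twofold dilutions (2–1,024 μg/ml) for 48 h at 35°C with shaking. Read-out was XTT-menadione, 1 h, 35°C, dark, A490, cell-free blank subtracted. MIC was the 50% drop in activity versus drug-free control. Tested in duplicate.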

Candida tropicalis [6] = test: Antimicrobial activity against Candida tropicalis BR-A24 grown as biofilm assessed as concentration producing paradoxical growth after 48 hrs by XTT reduction assay; type: functional; outline: as §1
Candida albicans = test: Antimicrobial activity against Candida albicans BR-A7 grown as biofilm after 48 hrs by XTT reduction assay; type: functional; outline: as §4
Candida metapsilosis [7] = test: Antimicrobial activity against Candida metapsilosis BR-A44 grown as planktonic cell assessed as paradoxical growth after 48 hrs by XTT reduction assay; type: functional, organism-based; outline: as §3
Candida parapsilosis [8] = test: Antimicrobial activity against Candida parapsilosis BR-A25 grown as planktonic cell assessed as concentration producing paradoxical growth after 48 hrs by XTT reduction assay; type: functional
Outline: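 Planktonic broth microdilution followed CLSI M27-A2, with caspofungin dissolved in water. After 48 h, XTT-menadione was added to each well and plates were incubated 1 h at 35°C in the dark. Cells were pelleted by centrifugation and the supernatant was read at 490 nm. MIC was the lowest concentration giving a 50% drop in metabolic activity versus the drug-free control. PG was ≥20% of drug-free activity above the MIC.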

Candida parapsilosis [9] = test: Antimicrobial activity against Candida parapsilosis BR-A30 grown as biofilm after 48 hrs by XTT reduction assay; type: functional; settings: Lodderomyces parapsilosis; outline: as §1

`CC[C@H](C)C[C@H](C)CCCCCCCCC(=O)N[C@H]1C[C@@H](O)[C@@H](NCCN)NC(=O)[C@@H]2[C@@H](O)CCN2C(=O)[C@H]([C@H](O)CCN)NC(=O)[C@H]([C@H](O)[C@@H](O)c2ccc(O)cc2)NC(=O)[C@@H]2C[C@@H](O)CN2C(=O)[C@H]([C@@H](C)O)NC1=O` [CASPOFUNGIN] showed an Activity (Candida orthopsilosis) of 32 µg/mL, an MIC (Candida parapsilosis [1]) of 256 µg/mL (≈ 234 µM) and an MIC (Candida parapsilosis [2]) of 2 µg/mL (≈ 1.83 µM). For the same compound, the Activity (Candida metapsilosis [3]) was “inactive”, the MIC (Candida tropicalis [4]) was 1 µg/mL (≈ 0.915 µM) and the MIC (Candida tropicalis [5]) was 2 µg/mL (≈ 1.83 µM). For the same compound, the Activity (Candida tropicalis [6]) was 8 µg/mL, the MIC (Candida albicans) was 2 µg/mL (≈ 1.83 µM) and the Activity (Candida metapsilosis [7]) was “inactive”. For the same compound, the Activity (Candida parapsilosis [8]) was 32 µg/mL and the MIC (Candida parapsilosis [9]) was 256 µg/mL (≈ 234 µM).
